Experimental data from ChEMBL document CHEMBL3085643, “Synthesis and evaluation in monkey of [(18)F]4-fluoro-N-methyl-N-(4-(6-(methylamino)pyrimidin-4-yl)thiazol-2-yl)benzamide ([(18)F]FIMX): a promising radioligand for PET imaging of brain metabotropic glutamate receptor 1 (mGluR1)” (J Med Chem, 2013).

Key:
[1] = Biodistribution in iv dosed rhesus monkey thalamus by PET analysis; assay type: ADME, organism-based, Macaca mulatta; settings: in vivo
How it was run: (§1)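 Baseline brain PET in rhesus monkey: radioligand given intravenously (4.6–6.58 mCi; specific activity 1.67–4.18 Ci/μmol at injection). Ketamine induction (10 mg/kg, i.m.), then 1.6% isoflurane in O₂; head held in a stereotaxic frame. Scan run 120 min in 33 frames (30 s–5 min). Regional uptake taken from regions of interest, cerebellar grey matter delineated by isocontour, expressed as SUV; decay-corrected.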

[2] = tested on: Plasma; assay: Biodistribution in rhesus monkey plasma assessed as radiometabolite [18F]-C level at 5.24 mCi, iv after 60 mins by radio-HPLC analysis; assay type: ADME, organism-based, Macaca mulatta; settings: in vivo, 1 h
How it was run: (§2)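 Single rhesus monkey (7.0 kg) given the radioligand iv (5.24 mCi; 1.4 nmol/kg). Venous blood drawn at 10, 30, 60 and 120 min. Separated plasma analysed by radio-HPLC on a C18 radial-compression column, eluted at 2.0 mL/min with MeOH:H₂O:Et₃N (65:35:0.1). Parent and radiometabolites given as percent of plasma radioactivity; blood-component radioactivity expressed as SUV; decay-corrected.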

[3] = Fraction unbound in rhesus monkey plasma by radio-HPLC analysis; assay type: ADME, cell-free, Macaca mulatta
[4] = Fraction unbound in human plasma by radio-HPLC analysis; assay type: ADME, cell-free
[5] = Biodistribution in iv dosed rhesus monkey cerebellum measured at 90 mins by PET analysis; assay type: ADME, organism-based, Macaca mulatta; settings: in vivo, 1.5 h; how it was run: as §1
[6] = Biodistribution in iv dosed rhesus monkey anterior cingulate by PET analysis; assay type: ADME, organism-based, Macaca mulatta; settings: in vivo
How it was run: (§3)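 Baseline scans in rhesus monkey given the [18F] radioligand i.v. (4.6–6.58 mCi; specific activity 1.67–4.18 Ci/μmol at injection). Ketamine 10 mg/kg i.m. induction, then 1.6% isoflurane/98.4% O2, with the head in a stereotaxic frame. microPET Focus 220 scanning for 120 min in 33 frames (30 s–5 min). Regional uptake, including isocontour-delineated cerebellar grey matter, expressed as SUV.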

[7] = tested on: Brain; assay: Biodistribution in iv dosed rhesus monkey brain administered 5 mins post mGluR1 antagonist JNJ-16259685-challenge by PET analysis; assay type: organism-based, Macaca mulatta; settings: in vivo
How it was run: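 Receptor preblock in the baseline monkey on a separate day: JNJ-16259685 (3 mg/kg) given i.v. 5 min before the i.v. [18F] radioligand (4.6–6.58 mCi). Under ketamine/isoflurane anesthesia in a stereotaxic frame, the brain was scanned with microPET for 120 min in 33 frames. Regional time–activity curves expressed as SUV.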

[8] = Biodistribution in iv dosed rhesus monkey cerebellum measured at 12 mins by PET analysis; assay type: ADME, organism-based, Macaca mulatta; settings: in vivo, 0.2 h; how it was run: as §1
[9] = tested on: Plasma; assay: Biodistribution in rhesus monkey plasma at 5.24 mCi, iv measured at 31 mins by radio-HPLC analysis; assay type: ADME, organism-based, Macaca mulatta; settings: in vivo; how it was run: as §2
[10] = tested on: Plasma; assay: Biodistribution in rhesus monkey plasma at 5.24 mCi, iv after 60 mins by radio-HPLC analysis; assay type: ADME, organism-based, Macaca mulatta; settings: in vivo, 1 h; how it was run: as §2
[11] = Biodistribution in iv dosed rhesus monkey frontal cortex by PET analysis; assay type: ADME, organism-based, Macaca mulatta; settings: in vivo; how it was run: as §1
[12] = Metabolic stability in rhesus monkey whole blood assessed as compound remaining after 30 mins by radio-HPLC analysis; assay type: ADME, tissue-based, Macaca mulatta; settings: read-out: Stability
How it was run: (§4)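 Radioligand incubated in rhesus monkey whole blood or plasma at room temperature for at least 30 min. Blood lysed with water for 30 s; samples deproteinized with MeCN and spun at 10,000 g. Supernatants analysed by radio-HPLC; precipitates counted to give extraction efficiency. Percent unchanged parent divided by radiochemical purity.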

[13] = tested on: Plasma; assay: Biodistribution in rhesus monkey plasma at 5.24 mCi, iv after 2 hrs by radio-HPLC analysis; assay type: ADME, organism-based, Macaca mulatta; settings: in vivo; how it was run: as §2
[14] = tested on: Plasma; assay: Biodistribution in rhesus monkey plasma assessed as radiometabolite [18F]-B level at 5.24 mCi, iv after 60 mins by radio-HPLC analysis; assay type: ADME, organism-based, Macaca mulatta; settings: in vivo, 1 h; how it was run: as §2
[15] = tested on: Blood; assay: Biodistribution in rhesus monkey whole blood at 5.24 mCi, iv up to 150 mins by radio-HPLC analysis; assay type: ADME, organism-based, Macaca mulatta; settings: in vivo, 2 h, in the assay text read “120 mins” for “150 mins”
How it was run: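 Venous blood sampled after iv injection of radioligand (5.24 mCi; 1.4 nmol/kg) in one 7.0 kg rhesus monkey. Whole-blood radioactivity was gamma-counted, decay-corrected and expressed as SUV.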

[16] = tested on: Brain; assay: Biodistribution in iv dosed rhesus monkey brain administered 30 mins prior to […]-challenge by PET analysis; assay type: ADME, organism-based, Macaca mulatta; settings: in vivo, 0.5 h, in the assay text read “mGluR5 ligand” for “mGluR1 ligand”
How it was run: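 Third rhesus monkey (8.1 kg): the mGluR5-selective ligand MTEP (5 mg/kg) given i.v. 30 min after the i.v. [18F] radioligand. Anesthesia was ketamine then isoflurane, with the head in a stereotaxic frame. A 120-min microPET acquisition in 33 frames was run, and regional washout expressed as SUV.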

[17] = Biodistribution in iv dosed rhesus monkey skull by PET analysis; assay type: ADME, organism-based, Macaca mulatta; settings: in vivo; how it was run: as §1
[18] = tested on: Brain; assay: Biodistribution in iv dosed rhesus monkey brain administered 30 mins prior to mGluR1 antagonist JNJ-16259685-challenge by PET analysis; assay type: organism-based, Macaca mulatta; settings: in vivo, 0.5 h
How it was run: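 Displacement challenge in a second rhesus monkey: JNJ-16259685 (3 mg/kg) given i.v. 30 min after the i.v. [18F] radioligand injection. Anesthesia was ketamine 10 mg/kg i.m. then 1.6% isoflurane. The brain was scanned with microPET for 120 min in 33 frames, and regional radioactivity expressed as SUV.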

[19] = Biodistribution in iv dosed rhesus monkey cerebellum measured at 2 hrs by PET analysis; assay type: ADME, organism-based, Macaca mulatta; settings: in vivo; how it was run: as §1
[20] = Biodistribution in iv dosed rhesus monkey putamen by PET analysis; assay type: ADME, organism-based, Macaca mulatta; settings: in vivo; how it was run: as §1
[21] = tested on: Plasma; assay: Biodistribution in rhesus monkey plasma assessed as radiometabolite [18F]-E level at 5.24 mCi, iv after 60 mins by radio-HPLC analysis; assay type: ADME, organism-based, Macaca mulatta; settings: in vivo, 1 h; how it was run: as §2
[22] = Octanol-sodium phosphate buffer distribution coefficient, log D of the compound at pH 7.4; assay type: physicochemical
How it was run: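 Measured LogD of the [18F]-labelled compound: distribution between n-octanol and 0.15 M sodium phosphate buffer, pH 7.4; n = 6.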

[23] = tested on: Hippocampus; assay: Biodistribution in iv dosed rhesus monkey hippocampus by PET analysis; assay type: ADME, organism-based, Macaca mulatta; settings: in vivo; how it was run: as §1
[24] = tested on: Brain; assay: Biodistribution in iv dosed rhesus monkey brain measured up to 120 mins by PET analysis; assay type: ADME, organism-based, Macaca mulatta; settings: in vivo, 2 h; how it was run: as §3
[25] = tested on: Plasma; assay: Biodistribution in rhesus monkey plasma assessed as radiometabolite [18F]-A level at 5.24 mCi, iv after 60 mins by radio-HPLC analysis; assay type: ADME, organism-based, Macaca mulatta; settings: in vivo, 1 h; how it was run: as §2
[26] = Metabolic stability in rhesus monkey plasma assessed as compound remaining after 30 mins by radio-HPLC analysis; assay type: ADME, cell-free, Macaca mulatta; settings: read-out: Stability; how it was run: as §4
[27] = tested on: Plasma; assay: Biodistribution in rhesus monkey plasma assessed as radiometabolite [18F]-D level at 5.24 mCi, iv after 60 mins by radio-HPLC analysis; assay type: ADME, organism-based, Macaca mulatta; settings: in vivo, 1 h; how it was run: as §2

- SUV [1]: 2.9
- Drug uptake [2]: 10%
- fraction unbound [3]: 0.0123
- fraction unbound [4]: 0.0114
- SUV [5]: 3.32
- SUV [6]: 2.4
- Drug uptake [7]: Active
- SUV [8]: 5.3
- Drug uptake [9]: 31%
- Drug uptake [10]: 26%
- SUV [11]: 2.7
- remaining at 0.5 h [12]: 98.1%
- Drug uptake [13]: Active
- Drug uptake [14]: 23%
- Drug uptake [15]: Active
- Drug uptake [16]: Active
- Drug uptake [17]: Not Active
- Drug uptake [18]: Active
- SUV [19]: 2.8
- SUV [20]: 2.5
- Drug uptake [21]: 21%
- logD [22]: 2.52
- SUV [23]: 2.5
- Drug uptake [24]: Active
- Drug uptake [25]: 19%
- remaining at 0.5 h [26]: 98.9%
- Drug uptake [27]: 1%
Structure (SMILES): CNc1cc(-c2csc(N(C)C(=O)c3ccc([18F])cc3)n2)ncn1
